Assay results of several laboratories.
Each line is one published result; the experiments were not run side by side.
Cell line: PC-3
Read-out: cell growth or viability

For `COc1cc(C(=O)c2nc(-c3ccc4ccccc4c3)c[nH]2)cc(OC)c1OC`, the IC50 was 0.388 µM (MTS; 72 h).
For `O=[N+]([O-])c1ccc(NCCCCN=C=S)c2nonc12`, the IC50 was 3.3 µM (MTT; 24 h).
`CC[C@@]1(O)C(=O)OCc2c1cc1n(c2=O)Cc2cc3ccccc3nc2-1` gave an IC50 of 0.15 µM (SRB; 48 h).
`COc1cc(C(=O)c2nc(-c3cccc4[nH]ccc34)c(Br)[nH]2)cc(OC)c1OC` has an IC50 of over 1 µM (MTS; 72 h).
`O=C1CCc2cc(-c3cccc(OC(=O)[C@H]4[C@H](c5ccccc5)[C@@H](C(=O)O)[C@H]4c4ccccc4)c3)ccc2N1` gave an IC50 of 13.1 µM (MTT).
`N=c1c2c(-c3ccccc3)c(-c3ccccc3)n(Cc3ccccc3)c2ncn1[C@H]1CC[C@H](O)CC1` gave an IC50 of 10.8 µM (CCK-8).
With `O=C1CCP(=S)(c2ccccc2)CC1` the IC50 was 6 µM (MTT; 72 h).
The IC50 of `O=C(O)C1C(c2ccccc2)C(C(=O)Oc2cc(-c3ccc4c(c3)OCO4)ccc2-c2cncnc2)C1c1ccccc1` (stereo not drawn) is reported as 17.8 µM (MTT).
The IC50 of `S=P1(C2CCCCC2)CCCCC1` is reported as over 100 µM (MTT; 72 h).
`C[S+]([O-])CCCCN=C=S` (stereo not drawn) gave an IC50 of 33.5 µM (MTT; 24 h).
`O=C1CCP(=[Se])(c2ccccc2)CC1` gave an IC50 of over 100 µM (MTT; 72 h).
The IC50 of `COc1cc(C(=O)c2nc(-c3c[nH]c4cccc(C)c34)c[nH]2)cc(OC)c1OC` is reported as 0.466 µM (MTS; 72 h).
